{
  "source": "ChEMBL document CHEMBL4033789",
  "about": "“Discovery of a New Four-Leaf Clover-Like Ligand as a Potent c-MYC Transcription Inhibitor Specifically Targeting the Promoter G-Quadruplex” (J Med Chem, 2018)",
  "key": {"SiHa [1]": {"tested_on": "SiHa", "experiment": "Cytotoxicity against human SiHa cells assessed as cell growth inhibition at 1.2 to 3 uM after 130 hrs by RTCA assay", "assay_type": "functional, cell-based", "outline": "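Cells seeded at 2000 per well on impedance plates, settled 20 min at room temperature, profiled 24 h; medium then replaced with compound-containing medium and cells monitored to 130 h total. Cell index normalized to 1.0 at the time point just before compound addition.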"}, "SiHa [2]": {"tested_on": "SiHa", "experiment": "Antitumor activity against human SiHa cells xenografted in nude BALB/c mouse assessed as tumor growth inhibition at 5 mg,kg, ip administered every other day for 24 days", "assay_type": "functional", "outline": "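BALB/c nude mice (5 weeks old) given 1×10^7 SiHa cells subcutaneously in right flank; at ~50 mm3 tumor volume, randomized (10 per group) and dosed intraperitoneally every other day for 24 days; controls got equal-volume saline. Caliper volume as 1/2 × length × width2; tumors weighed at end; inhibition rate = (1 − mean treated tumor weight/mean control tumor weight) × 100%.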"}, "[3]": {"experiment": "Stabilization of KRAS G-quadruplex DNA in human SiHa cells assessed as effect on […] mRNA level at 1.25 to 5 uM fter 6 hrs by RT-PCR method", "assay_type": "ADME, cell-based", "outline": "(§1)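 SiHa cells (2.0×10^5 per well) treated 6 h; total RNA (2 µg) reverse-transcribed with oligo dT18 and M-MLV at 42 °C for 1 h, 85 °C for 5 min; PCR: 95 °C 5 min, then 30 cycles of 95 °C 30 s, 58 °C 30 s, 72 °C 40 s; products checked on agarose gel.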"}, "Homo sapiens": {"organism": "Homo sapiens", "experiment": "Stabilization of c-Myc promoter G-quadruplex DNA in human CA46 cells assessed as downregulation of exon 1 transcriptional level at 1.25 to 5 uM after 6 hrs by RT-PCR analysis", "assay_type": "cell-based", "outline": "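RAJI and CA46 cells treated 6 h over a concentration range; total RNA reverse-transcribed (oligo dT18, M-MLV, 42 °C 1 h then 85 °C 5 min); exon 1 and exon 2 amplified by real-time PCR with exon-specific primers, products run on 1% agarose gel; three repeats.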"}, "[4]": {"experiment": "Stabilization of wild type c-Myc promoter G-quadruplex DNA (unknown origin) transfected in human SiHa cells co-expressing psiCHECK2 luciferase plasmid assessed as inhibition of gene transcription at 1.25 to 2.5 uM after 48 hrs by dual-luciferase reporter gene assay", "assay_type": "cell-based", "outline": "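SiHa cells transfected with psiCHECK2 carrying wild-type or mutant c-MYC promoter driving Renilla luciferase, firefly luciferase on same plasmid; compound added 4 h post-transfection, incubated further at 37 °C; Renilla signal normalized to firefly; three repeats, mean ± SEM.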"}, "HeLa": {"tested_on": "HeLa", "experiment": "Cytotoxicity against human HeLa cells assessed as reduction in cell viability after 24 hrs by MTT assay", "assay_type": "functional, cell-based", "outline": "(§2)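 Cells seeded at 5.0×10^3 per well, exposed to compound for 24 h; MTT (2.5 mg/mL) added for 4 h, formazan dissolved in DMSO, OD read at 570 nm. Triplicate; IC50 from curves of mean OD against concentration.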"}, "[5]": {"experiment": "Stabilization of VEGF G-quadruplex DNA in human SiHa cells assessed as effect on VEGF mRNA level at 1.25 to 5 uM fter 6 hrs by RT-PCR method", "assay_type": "ADME, cell-based", "outline": "(§3)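 SiHa cells (2.0×10^5) dosed 6 h; total RNA reverse-transcribed with oligo dT18 primer and M-MLV (42 °C 1 h, 85 °C 5 min); PCR 95 °C 5 min then 30 cycles (95 °C 30 s, 58 °C 30 s, 72 °C 40 s); products checked on agarose gel.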"}, "BJ [6]": {"tested_on": "BJ", "experiment": "Cytotoxicity against human BJ cells assessed as reduction in cell viability after 24 hrs by MTT assay", "assay_type": "cell-based", "outline": "as §2"}, "[7]": {"experiment": "Stabilization of hybrid telomeric htg22 G-quadruplex DNA (unknown origin) assessed as effect on melting temperature at 15 uM by circular dichroism spectroscopic assay", "assay_type": "ADME", "outline": "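CD melting of 3 µM annealed G-quadruplex with or without 15 µM ligand in 10 mM Tris-HCl pH 7.2 with 2 mM KCl (50 mM KCl for htg22 and HRAS); read every 5 °C over 25–95 °C, heating 1 °C/min.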"}, "[8]": {"experiment": "Stabilization of Bcl2 G-quadruplex DNA in human SiHa cells assessed as effect on Bcl2 mRNA level at 1.25 to 5 uM fter 6 hrs by RT-PCR method", "assay_type": "ADME, cell-based", "outline": "as §1"}, "[9]": {"experiment": "Stabilization of RET G-quadruplex DNA in human SiHa cells assessed as effect on RET mRNA level at 1.25 to 5 uM fter 6 hrs by RT-PCR method", "assay_type": "ADME, cell-based", "outline": "as §3"}, "[10]": {"experiment": "Binding affinity to 1 uM KRAS promoter G-quadruplex DNA (unknown origin) at 1 uM after 1 min by fluorescence spectroscopic analysis", "assay_type": "ADME", "outline": "(§4)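 Fluorescence emission spectra of 1 µM compound mixed with 1 µM pre-annealed oligonucleotide (G-quadruplexes folded in 100 mM KCl by heating to 95 °C for 5 min, slow cooling), in Tris-HCl buffer.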"}, "[11]": {"experiment": "Binding affinity to 1 uM VEGF promoter G-quadruplex DNA (unknown origin) at 1 uM after 1 min by fluorescence spectroscopic analysis", "assay_type": "ADME", "outline": "as §4"}, "[12]": {"experiment": "Binding affinity to up to 1 uM c-MYC promoter G-quadruplex pu22 DNA (unknown origin) after 1 min by fluorescence titration method", "outline": "(§5)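 Oligonucleotide stock added stepwise to fixed-concentration compound in 10 mM Tris-HCl pH 7.2, 100 mM KCl; equilibrated ≥1 min after each addition, emission read with excitation at 350 nm. KD from fitting titration data to the Benesi–Hildebrand equation; 1:1 stoichiometry checked by Job plot.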"}, "[13]": {"experiment": "Stabilization of c-Kit G-quadruplex DNA in human SiHa cells assessed as effect on c-Kit mRNA level at 1.25 to 5 uM fter 6 hrs by RT-PCR method", "assay_type": "ADME, cell-based", "outline": "as §3"}, "[14]": {"experiment": "Binding affinity to 1 uM BCL2 promoter G-quadruplex DNA (unknown origin) at 1 uM after 1 min by fluorescence spectroscopic analysis", "assay_type": "ADME", "outline": "as §4"}, "[15]": {"experiment": "Binding affinity to BCL2 promoter G-quadruplex DNA (unknown origin) after 1 min by fluorescence titration method", "assay_type": "ADME", "outline": "as §5"}, "SiHa [16]": {"tested_on": "SiHa", "experiment": "Induction of apoptosis in human SiHa cells assessed as early apoptotic cells at 5 uM after 24 hrs by Annexin V-FITC/propidium iodide-staining based flow cytometric analysis", "assay_type": "functional"}, "[17]": {"experiment": "Stabilization of PDGFA G-quadruplex DNA in human SiHa cells assessed as effect on PDGFA mRNA level at 1.25 to 5 uM fter 6 hrs by RT-PCR method", "assay_type": "ADME, cell-based", "outline": "as §1"}, "SiHa [18]": {"tested_on": "SiHa", "experiment": "Induction of apoptosis in human SiHa cells assessed as late apoptotic cells at 5 uM after 24 hrs by Annexin V-FITC/propidium iodide-staining based flow cytometric analysis", "assay_type": "functional"}, "BJ [19]": {"tested_on": "BJ", "experiment": "Antiproliferative activity against human BJ cells assessed as reduction in colony formation at 0.5 uM measured on day 8 by crystal violet-staining based assay", "assay_type": "cell-based", "outline": "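Cells seeded at 300 per well in six-well plates, exposed to compound at 37 °C, 5% CO2, with drug-containing medium replaced every 2 days; after 8 days of culture, colonies fixed with methanol and stained with crystal violet.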"}},
  "note": "Active and inactive are the calls of the source. The rule behind the calls is not given here.",
  "data": [
    {"smiles": "CCn1c2ccccc2c2cc(-c3nc(-c4ccc(N5CCN(C)CC5)cc4)c(-c4ccc(N5CCN(C)CC5)cc4)n3-c3ccc(OC)cc3)ccc21", "values": [
      {"measurement": "growth inhibition (GI)", "setting": "SiHa [1]", "value": "Active"},
      {"measurement": "TGI", "setting": "SiHa [2]", "value": 57, "unit": "%"},
      {"measurement": "Activity", "setting": "[3]", "value": "Not Active"},
      {"measurement": "Activity", "setting": "Homo sapiens", "value": "Active"},
      {"measurement": "inhibition", "setting": "[4]", "value": "Active"},
      {"measurement": "IC50", "setting": "HeLa", "value": 2.1, "unit": "µM"},
      {"measurement": "Activity", "setting": "[5]", "value": "Not Active"},
      {"measurement": "IC50", "setting": "BJ [6]", "value": 15.9, "unit": "µM"},
      {"measurement": "Activity", "setting": "[7]", "value": "Not Active"},
      {"measurement": "Activity", "setting": "[8]", "value": "Not Active"},
      {"measurement": "Activity", "setting": "[9]", "value": "Not Active"},
      {"measurement": "Activity", "setting": "[10]", "value": "Not Active"},
      {"measurement": "Activity", "setting": "[11]", "value": "Not Active"},
      {"measurement": "Kd", "setting": "[12]", "value": 0.1, "unit": "µM"},
      {"measurement": "Activity", "setting": "[13]", "value": "Not Active"},
      {"measurement": "Activity", "setting": "[14]", "value": "Not Active"},
      {"measurement": "Kd", "setting": "[15]", "value": 0.8, "unit": "µM"},
      {"measurement": "Activity", "setting": "SiHa [16]", "value": 22, "unit": "%"},
      {"measurement": "Activity", "setting": "[17]", "value": "Not Active"},
      {"measurement": "Activity", "setting": "SiHa [18]", "value": 52, "unit": "%"},
      {"measurement": "Activity", "setting": "BJ [19]", "value": "Non-Toxic"}
    ]}
  ]
}
